Experimental data: ChEMBL document CHEMBL1159381, “New Sesquiterpenes from Litsea verticillata” (J Nat Prod, 2003)
pIC50: −log10 of the molar value.

What was measured:
[1] = Cytotoxicity against GFP reporter gene expressing human HOG.R5 cells up to 20 ug/mL; format: cell-based
Method in brief: (§1)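 Run in parallel with the anti-HIV assay: HOG.R5 GFP reporter cultures given identical concentrations of test material but no virus; cell viability monitored after 4 days by combined microscopic and fluorometric measurement; CC50 derived.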

[2] = Cytotoxicity against GFP reporter gene expressing human HOG.R5 cells at 10 ug/mL; format: cell-based; conditions: in the assay text read “20 ug/mL” for “10 ug/mL”; method in brief: as §1
[3] = test system: Human immunodeficiency virus 1; test: Antiviral activity against HIV1 3B in human HOG.R5 cells by GFP-based reporter gene assay; format: functional, organism-based; conditions: Human immunodeficiency virus 1, 3B
Method in brief: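 HOG.R5 GFP reporter cells in microtiter wells infected with HIV-1 IIIB (2.5 ng/mL p24) in presence of test material; GFP fluorescence read after 4 days to quantify infectivity; IC50 derived.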

[4] = Cytotoxicity against GFP reporter gene expressing human HOG.R5 cells; format: cell-based; method in brief: as §1

Compound	Activity [1]	Activity [2]	pIC50 [3]	CC50 [4] [µM]
C=C1CC[C@@H](O)[C@]2(C)CC[C@H](C(C)C)[C@@H](O)[C@H]12	Non-toxic	Non-toxic	4.14	–
CC(=O)CC/C(=C/C1=C(C)CCC1=O)C(C)C [LITSEACHROMOLAEVANE B]	Non-toxic	Non-toxic	3.92	–
C=C1CC[C@H](C(C)(C)O)/C=C/[C@@H](C)CCC1=O [LITSEAGERMACRANE]	–	–	4.56	63.4
